An excerpt weighted towards active compounds, which were near 4% of everything screened.
SENP1 inh = human SENP1 catalytic domain inhibitors, primary screen, biochemical, FRET, uHTS; Sentrin-specific protease 1 (Homo sapiens), Q9P0U3; recombinant SENP1 catalytic domain, CyPet-SUMO1-YPet FRET cleavage; inhibition, % at 10 µM; 360,000 compounds, 0.21% hits;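 active = inhibition at least 30% at 10 µM, raw YFP signal under a set limit, fluorescence ratio 0.5 to 1.5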;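 note: 0% = enzyme with DMSO and 100% = no enzyme wells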
Target sequence (Q9P0U3 419-644 limits assumed): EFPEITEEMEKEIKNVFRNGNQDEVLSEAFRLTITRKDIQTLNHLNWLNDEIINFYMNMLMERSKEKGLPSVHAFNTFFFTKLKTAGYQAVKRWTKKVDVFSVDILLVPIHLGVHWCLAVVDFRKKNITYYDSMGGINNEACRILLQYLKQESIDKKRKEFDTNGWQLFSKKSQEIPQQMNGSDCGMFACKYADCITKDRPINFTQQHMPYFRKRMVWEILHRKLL
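Material – human SENP1 catalytic domain · Input – SENP1 enzyme, 20 pM final · Compound dosing – single concentration of 10 µM compound, 0.5% DMSO final · Timing – enzyme reaction for 50 min at room temperature, dark · Measured by – FRET fluorescence in CFP and YFP emission channels · Control set – no-enzyme wells low, DMSO-plus-enzyme wells high control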
NR3A LBD binder = binders of NR3A ligand-binding domain, primary screen, biophysical, differential scanning fluorimetry, uHTS; Glutamate receptor ionotropic, NMDA 3A (GRIN3A) ligand-binding domain; NR3A LBD differential scanning fluorimetry, Tm shift; 0% = protein alone, 100% = glycine-bound protein; Tm shift relative to glycine control, % at 25 µM; 340,000 compounds, 2.5% hits; AID 1259313, 2017;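 active = melting temperature shift of at least 10% of the positive control shift, at one fixed dose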
Arrestin-AP2 inh = inhibitors of beta-arrestin/AP2 binding, primary screen, biochemical, GPCR trafficking, flow cytometry. beta-arrestin 1 C-terminal peptide binding to AP2 beta2-adaptin appendage (human). FITC-arrestin peptide / GST-AP2 beads; AP2 beta2 appendage carries R879A mutation. inhibition, % at 10 µM. 340,000 compounds, 0.31% hits. AID 504490, 2011;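 active = inhibition above a set limit, near 3 SD of compounds lacking own fluorescence, cut at about 54% in these data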;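 note: plate controls were DMSO wells for no effect and 5 µM unlabelled arrestin peptide for full effect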
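Material – AP2 appendage R879A on GSH beads · Buffer or medium – PBS with 0.05% Tween 20 and 0.1% BSA · Probe or stimulus – fluorescein-tagged arrestin peptide at 50 nM final · Incubation – compound with beads 12 min RT, then probe 1 h RT · Detection – high-throughput flow cytometry of beads, ex 488, em 535 nm · Evaluation – percent response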
Cardio protect = cardioprotection against H2O2-induced cell death, primary screen, uHTS, H9c2 cells, ATPLite luminescence. AID 588492, 2011. 360,000 compounds, 0.63% hits. H9c2 cardiomyocytes, H2O2 injury protection, 2 h. protection from H2O2 cell death, % at 20 µM;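 active = compounds giving at least 50% protection of heart cells from peroxide-induced death in the single-dose screen, raw or plate-pattern-corrected value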;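 note: 0% = DMSO wells with peroxide and 100% = DMSO wells without peroxide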
FAS-TE inh = FAS thioesterase domain inhibitors, primary screen, biochemical, fluorescence intensity, uHTS; Fatty acid synthase (Homo sapiens), P49327; recombinant FAS-TE, OMFH fluorogenic substrate, fluorescence endpoint; inhibition, % at 15 µM; 360,000 compounds, 0.67% hits; AID 602261, 2012;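 active = compounds whose normalised, plate-corrected inhibition of enzyme fluorescence in the single-dose primary screen is 50% or more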;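 note: 0% = DMSO with enzyme and 100% = substrate without enzyme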
hiPSC survival = enhancers of single-cell hiPSC survival, primary screen, ATPlite luminescence. 100% = ROCK inhibitor wells, 0% = DMSO. survival enhancement, % at 20 µM. 360,000 compounds, 0.044% hits; in the data active = survival enhancement above about 18%;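 note: cells exposed to compounds for 16 hours before the ATP read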
An asterisk follows results filed as active; . = not tested or not shown.

SMILES | SENP1 inh | NR3A LBD binder | Arrestin-AP2 inh | Cardio protect | FAS-TE inh | hiPSC survival
Cc1cccc(C)c1-n1nnnc1C1(C)CCC(=O)N1CC1CCCCC1 (stereo not drawn) | 2 | . | . | . | 1 | 0
Oc1nc(Nc2cccc(Cl)c2)sc1/C=C1\C=Nc2ccccc21 | -81 | 37* | 20 | -7 | 13 | 4
C#CCn1c(=NC(=O)c2ccc(S(=O)(=O)N3CCCc4ccccc43)cc2)sc2cc(S(N)(=O)=O)ccc21 | -6 | 19* | -2 | -6 | 23 | 2
Cc1cc(=O)c2c(O)c(O)ccc2o1 | 0 | 2 | -5 | 50* | -9 | 0
COC(=O)c1sccc1NC(=O)Cc1ccc(Br)cc1 | -1 | 12* | 1 | -6 | 25 | 3
CCc1cccc(C)c1NC(=O)COC(=O)Cc1ccccc1 | 4 | . | . | -1 | -1 | 2
COCCN1C[C@@H](CO)O[C@@H](n2cnc3c(N(C)C(C)C)ncnc32)C1 | 2 | . | . | 2 | -6 | 5
O=C(Nc1ccc(Cl)cc1)N[C@@H]1c2c(ccc3ccccc23)OC[C@@H]1CO | 0 | 26* | -7 | -15 | 21 | 0
CN(Cc1cnn(-c2ccc(F)cc2)c1)C(=O)[C@H]1O[C@@H](n2ccc(=O)[nH]c2=O)[C@H](O)[C@@H]1O | 0 | . | . | 9 | -8 | -3
COc1ccc2nc(NC(=O)CSc3nc4ccccc4o3)sc2c1 | -13 | 15* | 6 | -16 | -2 | -1
O=c1[nH]n(CC2COC3(CCCCC3)O2)c(=O)c2ccccc12 (stereo not drawn) | 1 | 1 | 12 | 52* | -5 | 1
O=C(c1[nH]c(C(F)(F)F)nc1-c1ccccc1)N1CCN(Cc2c(F)cccc2Cl)CC1 | -1 | . | . | 1 | -7 | 0
CCCCN1C(=O)C(CC(=O)NC(c2ccccc2)c2ccccc2)CC(C(=O)N2CCCCCC2)=C1C (stereo not drawn) | 0 | . | . | . | 14 | -1
O=C(COc1ccc(/C=N/NC(=O)c2ccncc2)cc1)Nc1ccccc1 | -1 | 11* | -12 | 5 | -2 | 0
O=C(CCCN1C(=O)c2cccc3cccc(c23)C1=O)N1CCN(c2ccccc2)CC1 | 7 | -1 | 13 | 5 | 5 | 0
CC1=C(C(=O)N2CCCCCC2)CC(CC(=O)NCCCCc2ccccc2)C(=O)N1CCC1=CCCCC1 (stereo not drawn) | -1 | . | . | . | 32 | -3
O=C(CCn1c2c(c3ccccc31)CCCC2)NNC(=O)c1ccc([N+](=O)[O-])cc1 | 0 | 2 | 10 | -7 | 29 | 2
COc1ccc(CCNC(=O)C(F)(F)F)cc1S(N)(=O)=O | 3 | . | . | . | . | .
CCN(CC)c1ccc(NC2=C(Cl)C(=O)c3ccccc3C2=O)cc1 | 0 | -1 | 55* | -30 | 26 | -3
COc1ccc2nc3sc(C(=O)NCCCN4CCc5ccccc5C4)cc3cc2c1 | -59 | 23* | 7 | 13 | 1 | 0
Cc1ccc(C(=O)OCC(=O)NCc2ccco2)cc1 | 3 | 10* | 5 | 10 | -6 | 1
O=C(NCc1ccc(C(F)(F)F)cc1)C1CC(c2ccc(C(F)(F)F)cc2)=NO1 (stereo not drawn) | 0 | -6 | 27 | -31 | 17 | 1
N#Cc1c(-c2cccs2)cc(-c2cccnc2)nc1N | -52 | -2 | 32 | 73* | -2 | 1
N#Cc1ccc(C2=NC(C(F)(F)F)(C(F)(F)F)c3c(n(Cc4ccco4)c(=O)[nH]c3=O)N2)cc1 | -4 | 12* | 8 | -10 | 2 | 4
Cc1cc(N/N=C\c2ccccc2)nc(-c2ccccc2O)n1 | 2 | 31* | -4 | -10 | 38 | -3
SMILES | SENP1 inh | NR3A LBD binder | Arrestin-AP2 inh | Cardio protect | FAS-TE inh | hiPSC survival
CCc1nc2c(OCCC3CCCCC3)cccn2c1N(C)C(=O)c1cccs1 | 0 | . | . | -6 | 16 | 3
CCCn1c(NC(=O)c2ccc(C)cc2)nc2ccccc21 | 1 | -2 | 8 | 39 | 4 | -3
CCCCn1nc(C(=O)Oc2ccc3c(C)cc(=O)oc3c2)c2ccccc2c1=O | -132 | 0 | -10 | 52* | -2 | 3
COc1ccc(C(=O)Nc2cccc(NC(=O)c3cccs3)c2)cc1 | 2 | 8 | -11 | 1 | 10 | 0
CN1C(=O)CSc2ccc(NC(=O)N3CCN(c4ccccn4)CC3)cc21 | 5 | 1 | 2 | 57* | 4 | 0
Cc1occc(=O)c1OC(=O)Nc1ccc(Cl)c(Cl)c1 | -4 | 38* | 3 | -20 | 22 | 2
Cc1nonc1NC(=O)CSc1nc(C23CC4CC(CC(C4)C2)C3)nc2ccccc12 | 1 | 18* | -3 | -11 | 31 | -1
O=C(Nc1ccccc1)Nc1ccc(Cl)c([N+](=O)[O-])c1 | 1 | 23* | 5 | -21 | 19 | -1
O=C(Nc1ccc2oc(=O)ccc2c1)c1ccc(-c2ccc(Cl)cc2)o1 | -7 | 27* | 11 | -3 | -7 | -1
O=C(NC(=S)Nc1ccc([N+](=O)[O-])cc1)c1ccco1 | 1 | . | . | -1 | -4 | 6
COCCn1c(SCC(=O)Nc2cccc(OC)c2)nnc1-c1ccccc1 | 1 | 11* | -1 | 9 | -7 | 0
COc1ccc(NS(=O)(=O)c2ccc(O)c(C(=O)OCC(=O)Nc3ccc4c(c3)OCCO4)c2)cc1 | -2 | 19* | 37 | -2 | 4 | 0
COc1ccc(S(=O)(=O)Nc2cccc3c2O[C@H](CN(C)C(=O)NC(C)C)[C@@H](C)CN([C@H](C)CO)C3=O)cc1 | 1 | 16* | -2 | 4 | -12 | -2
CC1(C(=O)NS(=O)(=O)Cc2ccccc2C(F)(F)F)CCN1C(=O)Cc1cccs1 (stereo not drawn) | 2 | . | . | -5 | -7 | 0
CC(NS(=O)(=O)c1ccc(OCC(=O)Nc2cccc([N+](=O)[O-])c2)cc1)c1ccccc1 (stereo not drawn) | 1 | 19* | 3 | -6 | 18 | 0
Cc1cc(C)cc(C(O)c2ncc(-c3ccccc3C)[nH]2)c1 (stereo not drawn) | -3 | . | . | -5 | -5 | 0
O=C(NCc1ccccc1Cl)c1ccccc1CCc1ccccc1 | -1 | -1 | -2 | 7 | 26 | 0
O=C(Nc1ccc2oc(=O)ccc2c1)c1ccc(-c2cccc(Cl)c2)o1 | -4 | 29* | 2 | 2 | 10 | 0

From PubChem
